The results in this text go back to article PMC9315039 (Angewandte Chemie (International Ed. in English), 2022).

The target in assay [1] is T1, SIRT5 (Homo sapiens, UniProt Q9NXA8).
T1 sequence (Q9NXA8 34-310): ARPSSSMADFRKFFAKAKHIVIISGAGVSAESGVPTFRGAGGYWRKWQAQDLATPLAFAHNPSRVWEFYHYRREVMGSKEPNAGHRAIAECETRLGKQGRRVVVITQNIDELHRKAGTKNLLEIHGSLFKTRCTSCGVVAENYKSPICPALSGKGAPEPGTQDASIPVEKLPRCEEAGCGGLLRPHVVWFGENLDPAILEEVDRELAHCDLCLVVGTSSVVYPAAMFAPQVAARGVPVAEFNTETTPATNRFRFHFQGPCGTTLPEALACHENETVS
In words: End-point SIRT5 deglutarylase inhibition assay. The class given is biochemical. The conditions noted are these: Figure 1A; inhibitor 100 μM; NI = no inhibition. The method, boiled down:
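End-point deglutarylase assay using recombinant SIRT5 (150 nM) with Ac-LGKglut-AMC substrate (50 μM). Results are given as IC50 from dose-response curves (mean ± SD) or as %-inhibition at stated concentrations. Each value comes from at least two individual assays run in duplicate.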

The target of assay [2] is T1, SIRT5. In words: Continuous SIRT5 enzyme inhibition assay. Type of assay: biochemical. The method, boiled down:
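Continuous trypsin-coupled progression-curve assay with SIRT5 80 nM, NAD⁺ 500 μM, Ac-LGKglu-AMC 40 μM and trypsin 1.70 ng×μL⁻¹, run at several inhibitor concentrations. k_obs was plotted against inhibitor concentration and fitted to slow-binding mechanism A or B, giving Ki and rate constants.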

The target in another assay is T2, SIRT5 in HEK293T cells (Homo sapiens, UniProt Q9NXA8).
T2 sequence (Q9NXA8 37-310): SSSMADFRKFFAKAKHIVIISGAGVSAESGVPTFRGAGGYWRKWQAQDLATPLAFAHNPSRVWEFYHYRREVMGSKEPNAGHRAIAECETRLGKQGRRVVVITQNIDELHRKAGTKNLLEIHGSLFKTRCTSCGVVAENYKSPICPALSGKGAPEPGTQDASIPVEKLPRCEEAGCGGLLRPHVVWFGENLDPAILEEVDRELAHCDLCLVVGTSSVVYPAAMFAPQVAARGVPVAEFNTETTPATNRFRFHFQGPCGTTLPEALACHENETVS
In words: Isothermal dose-response cellular thermal shift assay. Type of assay: cell-based. The method, boiled down: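 ITDRF-CETSA in HEK293T cells. Cells were treated 2 h with test compound at 2.6 nM–10 μM, with a reference inhibitor at 10 μM as internal control. Samples were heated at 52 °C and soluble SIRT5 was detected by immunoblot. EC50 came from fitted dose-response curves (n≥2), and EC50s of masked/unmasked pairs were compared.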

Another assay deals with HEK293T cells. Nature of the assay: MTT cell viability assay, HEK293T. Type of assay: cell-based, human. The conditions noted are these: concentrations up to 100 μM. The method, boiled down:
(§1)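 Viability dose-response in cultured SKM-1, OCI-AML2, MOLM-13 (AML) and HEK293T cells, with concentrations up to 100 μM. GI50 was taken from dose-response curves. Data come from three individual assays performed in duplicate.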
For orientation: Tetrazolium assays rely on reduction of a dye to a coloured formazan, in cell work by metabolically active cells.

The test system of a further assay is SKM-1 cells. In words: MTT cell viability assay, SKM-1. The conditions noted are these: concentrations up to 100 μM. The class given is cell-based. The method, boiled down:
as §1

Assay [3] relates to SIRT5 activity in HeLa cells. In words: Live cell imaging of SIRT5 activity. The class given is cell-based. The conditions noted are these: 10 μM inhibitor, co-treatment with labeled peptide substrate 250 µM, 6 hours. The method, boiled down:
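HeLa cells were co-treated with a dye-labeled succinylated peptide substrate and test compound at 10 μM. Mitochondrial SIRT5 desuccinylation triggers peptide self-assembly, and the resulting fluorescence was read in cells. This was single-concentration only, without dose-response.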

Where two headings read alike, the source gives them in different places.

Consider `CCCCNC(=S)NCCCC[C@H](NS(=O)(=O)c1cccc(F)c1)C(=O)N[C@@H](Cc1c[nH]c2ccccc12)C(=O)NC1CCC1` [Compound 2], for which the “%-inhibition of SIRT5 deglutarylase activity at 100 μM” value on SIRT5 [1] was “did not show substantial inhibition”.
Same read-out and setting: the same measure for `O=C(NC1CCC1)[C@H](Cc1c[nH]c2ccccc12)NC(=O)[C@H](CCCCNC(=S)NCCCO)NS(=O)(=O)c1cccc(F)c1` [Compound 3]: “did not show substantial inhibition”.
For `NC(=O)CCNC(=S)NCCCC[C@H](NS(=O)(=O)c1cccc(F)c1)C(=O)N[C@@H](Cc1c[nH]c2ccccc12)C(=O)NC1CCC1` [Compound 4], the “Ki” value on SIRT5 [2] is reported as “micromolar range”.
Regarding `O=C1CC(CCNC(=S)NCCCC[C@H](NS(=O)(=O)c2cccc(F)c2)C(=O)N[C@@H](Cc2c[nH]c3ccccc23)C(=O)NC2CCC2)=NO1` [Compound 22], at SIRT5 in HEK293T cells, the concentration giving a half-maximal response (EC50) is > 10000 nM. Further, at SIRT5 [2] (Ki), the inhibitory constant (Ki) was ~100 nM.
For `O=C(NC1CCC1)[C@H](Cc1c[nH]c2ccccc12)NC(=O)[C@H](CCCCNC(=S)NCCc1nnn[nH]1)NS(=O)(=O)c1cccc(F)c1` [Compound 24], the EC50 on SIRT5 in HEK293T cells is 1300 nM. In addition, the “Ki” value on SIRT5 [2] is recorded as “low nanomolar range”. Also, the “decrease in viability of HEK293T cells” value in the assay with HEK293T cells is “None of the acidic compounds 1, 16, and 24 caused substantial decrease in viability”. In addition, the “decrease in viability of SKM-1 cells” value in the assay on SKM-1 cells is “None of the acidic compounds 1, 16, and 24 caused substantial decrease in viability”. Moreover, the “inhibition of SIRT5 activity in HeLa cells (fluorescence)” value in assay [3] is “inhibition of SIRT5 activity”.
In the case of `O=C(CCNC(=S)NCCCC[C@H](NS(=O)(=O)c1cccc(F)c1)C(=O)N[C@@H](Cc1c[nH]c2ccccc12)C(=O)NC1CCC1)NO` [Compound 27], the inhibition constant (Ki) on SIRT5 [2] is on record as “micromolar range”.

Broadly, the Ki is the dissociation constant of the complex between target and ligand, obtained from inhibition or displacement. A higher Ki goes with weaker binding. One may read the EC50 as the concentration that produces a half-maximal response.
